The source of these data is ChEMBL document CHEMBL4028857, “Anchimerically Activated ProTides as Inhibitors of Cap-Dependent Translation and Inducers of Chemosensitization in Mantle Cell Lymphoma” (J Med Chem, 2017).

Calls of active or inactive are those of the source. The rule behind the calls is not given here. Some results are limits rather than exact numbers.

In data set [1] the test system is Granta-519. The data set can be described thus: Drug uptake in human GRANTA-519 cells assessed per 5 million cells at 150 uM after 12 hrs by LC-MS/MS analysis. It is filed as ADME, cell-based. The conditions noted are these: granta-519, 12 h. A digest of the protocol:
(§1)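 Five million MCL cells in RPMI/10% FBS with penicillin, streptomycin and L-glutamine were exposed to compound (150 µM) for 12 h at 37 °C. Cells were washed in cold PBS, extracted in MeOH/NH4OAc (60:40) with 80 fmol internal standards, freeze-thawed three times, then filtered and dried. Residue was taken up in HEPES for LC-MS/MS, quantified against an internal-standard curve.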

Data set [2] in a line: AUC (0 to 8 hrs) in Sprague-Dawley rat plasma at 2.5 mg/kg, iv by LC-MS/MS analysis. It is filed as ADME, organism-based. Set-up: time < 8 hr, dose 2.5 mg/kg, route intravenous. In a few lines: (§2)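 Female Sprague-Dawley rats (250-274 g, n=3, catheterized femoral/jugular veins) dosed once p.o. by gavage (25 mg/kg) then, after a 3-day washout, i.v. (2.5 mg/kg). Formulation: 10 mg/mL in 0.5% aqueous CMC with 5% DMSO. Serial blood draws to 480 min into K2EDTA; plasma protein-precipitated with acetonitrile plus internal standards; LC-MS/MS (positive MRM); non-compartmental PK; %F from dose-normalized AUC per rat.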

Data set [3] in a line: Oral bioavailability in Sprague-Dawley rat at 25 mg/kg by LC-MS/MS analysis. In kind it is ADME, organism-based. The conditions noted are these: in vivo. In a few lines:
as §2

Data set [4] has as its target T1, Adenosine 5'-monophosphoramidase HINT1 (Homo sapiens, UniProt P49773). The data set can be described thus: Prodrug activation in human Z138 cells assessed as Hint1 mediated 2-amino-7-(2-(4-chlorophenoxy)ethyl)-9-((2R,3R,4S,5R)-3,4-dihydroxy-5-(phosphonooxymethyl)tetrahydrofuran-2-yl)-6-oxo-6,9-dihydro-1H-purin-7-ium formation per 5 million cells at 150 uM after 12 hrs by LC-MS/MS analysis. It is filed as cell-based. In a few lines:
(§3)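 Mantle cell lymphoma cells (five million) grown in RPMI with 10% FBS, penicillin/streptomycin and L-glutamine at 37 °C, 5% CO2, then exposed to 150 µM compound for 12 h at 37 °C. Washed with ice-cold PBS, pellet extracted in MeOH/NH4OAc (60:40) with 80 fmol internal standards, three liquid-N2 freeze–thaw cycles, filtered, dried, redissolved in 20 mM HEPES pH 7.2. Analysed by LC-MS/MS against a standard curve.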

Data set [5] has as its system Rattus norvegicus. The data set is described as follows: AUC (0 to 8 hrs) in Sprague-Dawley rat plasma assessed as 2-amino-7-(2-(4-chlorophenoxy)ethyl)-9-((2R,3R,4S,5R)-3,4-dihydroxy-5-(phosphonooxymethyl)tetrahydrofuran-2-yl)-6-oxo-6,9-dihydro-1H-purin-7-ium at 2.5 mg/kg, iv by LC-MS/MS analysis. The conditions noted are these: in vivo. Also on record: time < 8 hr, dose 2.5 mg/kg, route intravenous. It is filed as ADME, organism-based. A digest of the protocol:
as §2

Data set [6] has as its target T1, Adenosine 5'-monophosphoramidase HINT1. The data set can be described thus: Prodrug activation in human GRANTA-519 cells assessed as Hint1 mediated 2-amino-7-(2-(4-chlorophenoxy)ethyl)-9-((2R,3R,4S,5R)-3,4-dihydroxy-5-(phosphonooxymethyl)tetrahydrofuran-2-yl)-6-oxo-6,9-dihydro-1H-purin-7-ium formation per 5 million cells at 150 uM after 12 hrs by LC-MS/MS analysis. It is filed as cell-based. A digest of the protocol: as §1

Data set [7] in a line: Clearance in Sprague-Dawley rat at 2.5 mg/kg, iv by LC-MS/MS analysis. The conditions noted are these: Sprague-Dawley, in vivo. In kind it is ADME, organism-based. A digest of the protocol:
as §2

The target in data set [8] is T1, Adenosine 5'-monophosphoramidase HINT1. The data set is described as follows: Prodrug activation in human Mino cells assessed as Hint1 mediated 2-amino-7-(2-(4-chlorophenoxy)ethyl)-9-((2R,3R,4S,5R)-3,4-dihydroxy-5-(phosphonooxymethyl)tetrahydrofuran-2-yl)-6-oxo-6,9-dihydro-1H-purin-7-ium formation per 5 million cells at 150 uM after 12 hrs by LC-MS/MS analysis. In kind it is cell-based. A digest of the protocol: as §3

Data set [9] is described as follows: AUC (0 to 8 hrs) in Sprague-Dawley rat plasma at 25 mg/kg, po by LC-MS/MS analysis. Also on record: time < 8 hr, dose 25 mg/kg, route oral. It is filed as ADME, organism-based. A digest of the protocol: as §2
For data set [10], the system named is Plasma. The data set is described as follows: Prodrug activation in Sprague-Dawley rat plasma assessed as 2-amino-7-(2-(4-chlorophenoxy)ethyl)-9-((2R,3R,4S,5R)-3,4-dihydroxy-5-(phosphonooxymethyl)tetrahydrofuran-2-yl)-6-oxo-6,9-dihydro-1H-purin-7-ium level at 2.5 mg/kg, iv measured at 5 mins by LC-MS/MS analysis. In kind it is organism-based. The conditions noted are these: in vivo. In a few lines:
as §2

Data set [11] is described as follows: Half life in Sprague-Dawley rat at 2.5 mg/kg, iv by LC-MS/MS analysis. In kind it is ADME, organism-based. The conditions noted are these: in vivo. In a few lines: as §2
Data set [12] has as its system Z-138. The data set is described as follows: Drug uptake in human Z138 cells assessed per 5 million cells at 150 uM after 12 hrs by LC-MS/MS analysis. It is filed as ADME, cell-based. The conditions noted are these: z-138, 12 h. In a few lines: as §1
Data set [13] in a line: Drug uptake in human Mino cells assessed per 5 million cells at 150 uM after 12 hrs by LC-MS/MS analysis. It is filed as ADME, cell-based. A digest of the protocol: as §1
The nature of data set [14]: Volume of distribution in Sprague-Dawley rat at 2.5 mg/kg, iv by LC-MS/MS analysis. It is filed as ADME, organism-based. The conditions noted are these: in vivo. A digest of the protocol: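 Female Sprague-Dawley rats (n=3, 250-274 g) with catheters; compound in 0.5% aqueous CMC with 5% DMSO given as a single i.v. injection, 2.5 mg/kg. Blood drawn at 0–480 min into K2EDTA tubes. Plasma precipitated with acetonitrile containing internal standards, then LC-MS/MS in positive MRM mode. Parameters from non-compartmental analysis.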

The nature of data set [15]: Half life in HEPES buffer at 80 uM at pH 7.2 by RP-HPLC analysis. It is filed as physicochemical. A digest of the protocol:
(§4)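 Compound at 80 µM in 20 mM HEPES (pH 7.2 or 2.0) incubated at 37 °C; aliquots analyzed by RP-HPLC at 0, 1, 4, 6, 12, 18 and 24 h to follow methylthioalkyl deprotection and derive half-life.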

Data set [16] deals with Mino. The data set can be described thus: Antiproliferative activity against human Mino cells at 100 uM preincubated for 48 hrs followed by thymidine addition measure after 16 hrs by Thymidine incorporation assay. It is filed as functional, cell-based. In a few lines: (§5)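 MCL lines treated 48 h with compound re-added daily, alone or with co-drug (ibrutinib 25 µM where used), then thymidine added for a further 16 h; proliferation read as thymidine incorporation.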

In data set [17] the test system is Mino. The data set can be described thus: Antiproliferative activity against human Mino cells at […] preincubated for 48 hrs followed by thymidine addition measure after 16 hrs by Thymidine incorporation assay. It is filed as functional, cell-based. In a few lines: as §5
Data set [18] relates to Mino. The data set is described as follows: Antiproliferative activity against human Mino cells at 25 uM preincubated for 48 hrs followed by thymidine addition measure after 16 hrs by Thymidine incorporation assay. In kind it is functional, cell-based. In a few lines:
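MCL cell lines exposed to ProTide 48 h with fresh compound added every day, then thymidine added for a further 16 h. Proliferation read as thymidine incorporation.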

Data set [19] is described as follows: Cytotoxicity against human Mino cells assessed as reduction in cell survival at 25 uM after 48 hrs by Annexin V/propidium iodide based flow cytometric analysis. A digest of the protocol:
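MCL cell lines exposed to ProTide 48 h, re-dosed daily. Survival read by Annexin V/PI staining on flow cytometry.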

For data set [20], the target named is Eukaryotic translation initiation factor 4E-binding protein 1 (Homo sapiens) (UniProt Q13541). The data set is described as follows: Inhibition of 4EBP1 phosphorylation at Thr 37/46 residues in human Mino cells at 10 to 25 uM after 48 hrs by Western blot analysis. It is filed as cell-based. A digest of the protocol: (§6)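 MCL cell lines treated with ProTide 48 h. Lysates were protein-quantified, then immunoblotted.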
Sequence of Eukaryotic translation initiation factor 4E-binding protein 1 (Homo sapiens) (Q13541 whole entry): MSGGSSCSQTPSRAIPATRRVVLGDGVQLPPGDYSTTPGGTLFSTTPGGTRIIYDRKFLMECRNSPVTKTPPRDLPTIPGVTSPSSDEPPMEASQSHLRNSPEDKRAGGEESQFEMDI

Data set [21] shares this target. The data set is described as follows: Inhibition of 4EBP1 phosphorylation at Ser 65 residues in human Mino cells at 10 to 25 uM after 48 hrs by Western blot analysis. It is filed as cell-based. In a few lines: as §6
Data set [22] concerns the target Eukaryotic translation initiation factor 4E (Homo sapiens) (UniProt P06730). The data set is described as follows: Inhibition of eIF4E in human Mino cells assessed as down regulation of c-Myc protein expression at 10 to 25 uM after 48 hrs by Western blot analysis. It is filed as cell-based. In a few lines:
as §6

Data set [23] can be described thus: Half life in HEPES buffer at 80 uM at pH 2 by RP-HPLC analysis. In kind it is physicochemical. A digest of the protocol: as §4

T1 sequence (P49773 whole entry): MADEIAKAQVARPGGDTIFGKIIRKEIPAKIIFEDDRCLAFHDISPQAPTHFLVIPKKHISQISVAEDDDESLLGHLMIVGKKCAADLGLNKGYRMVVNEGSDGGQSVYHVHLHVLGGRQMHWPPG
Sequence of Eukaryotic translation initiation factor 4E (Homo sapiens) (P06730 whole entry): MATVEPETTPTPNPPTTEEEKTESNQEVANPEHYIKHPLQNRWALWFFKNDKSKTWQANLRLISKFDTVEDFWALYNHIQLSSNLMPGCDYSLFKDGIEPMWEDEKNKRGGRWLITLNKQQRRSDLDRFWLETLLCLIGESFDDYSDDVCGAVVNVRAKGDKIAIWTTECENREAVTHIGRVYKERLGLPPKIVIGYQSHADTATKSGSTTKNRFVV

Consider `Nc1nc2c(c(=O)[nH]1)[n+](CCOc1ccc(Cl)cc1)cn2[C@@H]1O[C@H](COP(=O)(O)NCCc2c[nH]c3ccccc23)[C@@H](O)[C@H]1O`, for which the results for the Drug uptake in data set [1], in [12] and in data set [13] were 1.52 pmol, 0.163 pmol and 0.59 pmol, respectively. Besides, the AUC(0-t) at 8 h in data set [2] is 147 ng·h/mL; in data set [9] it was 31.7 ng·h/mL. For the same compound, the bioavailability in [3] was under 1%. Further, the Drug metabolism was found to be 0.523 pmol in [4], 5.23 pmol in data set [6], 7.49 pmol in [8] and 583 ng/mL in [10]. Also, in [5], the AUC came to 13.1 µg·min/mL. Also, the clearance in [7] stood at 300 mL/min/kg. Further, in data set [11], the half-life stood at 2.72 h. Further, in data set [14], the Vd is 70 L/kg.

`CSCCCOP(=O)(NCCc1c[nH]c2ccccc12)OC[C@H]1O[C@@H](n2c[n+](CCOc3ccc(Cl)cc3)c3c(=O)[nH]c(N)nc32)[C@H](O)[C@@H]1O` (some centres undefined) yielded a half-life at 80 µM in data set [15] of over 60 h.

In the case of `C[C@@H]1C[C@H]2[C@@H]3CCC4=CC(=O)C=C[C@]4(C)[C@@]3(F)[C@@H](O)C[C@]2(C)[C@@]1(O)C(=O)CO`, the result in data set [16] was Active.

Turning to `COc1cccc2c1C(=O)c1c(O)c3c(c(O)c1C2=O)C[C@@](O)(C(=O)CO)C[C@@H]3O[C@H]1C[C@H](N)[C@H](O)[C@H](C)O1`, in data set [17], the result was inactive.

In the case of `C=CC(=O)N1CCC[C@@H](n2nc(-c3ccc(Oc4ccccc4)cc3)c3c(N)ncnc32)C1` [IBRUTINIB], the result in data set [18] was inactive. In addition, the Activity result in data set [19] is on record as “Non-Toxic”. Moreover, the inhibition result in [20] is “inactive”. Besides, the inhibition result in [21] and in data set [22] was “Active” throughout.

Turning to `CSCCCCOP(=O)(NCCc1c[nH]c2ccccc12)OC[C@H]1O[C@@H](n2c[n+](CCOc3ccc(Cl)cc3)c3c(=O)[nH]c(N)nc32)[C@H](O)[C@@H]1O` (some centres undefined), the half-life at 80 µM in data set [23] is 13 h; in data set [15] it was 10.4 h.
